Data as given in ChEMBL document CHEMBL1135669, “Improving the oral efficacy of CNS drug candidates: discovery of highly orally efficacious piperidinyl piperidine M2 muscarinic receptor antagonists” (J Med Chem, 2002).
Calls of active or inactive are those of the source.

Legend:
Homo sapiens = species on record: Homo sapiens; assay: Percent of Parent compound remaining after 20 min incubation with human liver microsomes (Human microsomal stability); type: functional
Method in brief: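 Compounds at 10 μg/mL were incubated with human liver microsomes for 20 min. Metabolic stability is reported as % parent compound remaining.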

[1] = target: T1, Muscarinic acetylcholine receptor M2 (Homo sapiens, UniProt P08172); assay: Binding affinity for human Muscarinic acetylcholine receptor M2
T1 sequence (P08172 whole entry): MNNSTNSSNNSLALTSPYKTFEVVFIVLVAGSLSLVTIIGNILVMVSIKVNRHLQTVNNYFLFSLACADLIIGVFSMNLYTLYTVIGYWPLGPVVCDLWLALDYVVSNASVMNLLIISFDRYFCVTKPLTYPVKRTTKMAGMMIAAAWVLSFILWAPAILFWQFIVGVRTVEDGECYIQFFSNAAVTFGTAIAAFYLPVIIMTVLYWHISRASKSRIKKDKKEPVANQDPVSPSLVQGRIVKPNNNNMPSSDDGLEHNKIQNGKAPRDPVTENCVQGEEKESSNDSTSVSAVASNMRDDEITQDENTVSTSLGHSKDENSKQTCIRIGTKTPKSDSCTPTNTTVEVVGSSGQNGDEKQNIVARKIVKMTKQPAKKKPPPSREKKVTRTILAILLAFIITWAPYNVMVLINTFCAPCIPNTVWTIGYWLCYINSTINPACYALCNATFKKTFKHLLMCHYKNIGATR

Rattus norvegicus [2] = assay: Orally active dose in passive avoidance response (PAR); inactive; type: functional, organism-based
Method in brief: (§1)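 Rat passive avoidance response, a reference-memory cognitive paradigm, with oral dosing. The value is the orally active dose in mg/kg, defined as a significant change in latency over vehicle (4% MC), p < 0.05 by Dunnett's T test, n = 36.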

Rattus norvegicus [3] = assay: ACh released compared with baseline (100%) in rat striatum after iv administration (0-2 h,10 mg/kg, 20% HPbetaCD) using microdialysis assay; type: functional
Rattus norvegicus [4] = assay: ACh released compared with baseline (100%) in rat striatum after peroral administration (0-2 h,10 mg/kg, 20% HPbetaCD) using microdialysis assay; type: functional
Method in brief: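 Rat striatal microdialysis: single oral dose of 10 mg/kg in 20% HPβCD vehicle. ACh in dialysate collected from 0 to 2 h, expressed as % of preinjection baseline (baseline = 100%). ACh release is measured in the presence of neostigmine. Stimulation over baseline was judged by Duncan's Multiple Range Statistic.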

Rattus norvegicus [5] = assay: Orally active dose in passive avoidance response (PAR); type: functional; method in brief: as §1
[6] = Area under curve (high throughput single measurement) after peroral administration (10 mg/kg, 0-6 hr) in rat was determined; details: in vivo, po

Ki [1] [nM]	Compound	Activity (Rattus norvegicus [4]) [%]	further results
32	CC(=C1CCN(C2CCN(C(=O)c3cccc(C)c3N)CC2)CC1)c1ccc(S(=O)(=O)C(C)C)cc1		Activity (Homo sapiens): 80%
9.6	CC(=C1CCN(C2CCN(C(=O)c3ccc(F)c4ccccc34)CC2)CC1)c1ccc(S(=O)(=O)C(C)C)cc1		Activity (Homo sapiens): 74%
	CC(C)Sc1ccc(CC2CCN(C3CCN(C(=O)c4cccc5ccccc45)CC3)CC2)cc1	110	Activity (Rattus norvegicus [2]): inactive; Activity (Rattus norvegicus [3]): 210%
221	CC(C)S(=O)(=O)c1ccc(CC2CCN(C3CCN(C(=O)c4ccc(F)c5ccccc45)CC3)CC2)cc1		
	COc1ccc(S(=O)(=O)c2ccc(C3(C4CCN(C5CCN(C(=O)c6ccc(F)c7ccccc67)CC5)CC4)OCCO3)cc2)cc1	180	PAR (Rattus norvegicus [5]): 0.1 mg/kg
1.3	CC(=C1CCN(C2CCN(C(=O)c3ccc(F)c4ccccc34)CC2)CC1)c1ccc([S+]([O-])C(C)C)cc1 (single isomer, unassigned; (+))	179	
0.89	CC(=C1CCN(C2CCN(C(=O)c3cccc(C)c3N)CC2)CC1)c1ccc([S+]([O-])C(C)C)cc1 (single isomer, unassigned; (+))	225	PAR (Rattus norvegicus [5]): 0.0001 mg/kg
2.4	CC(=C1CCN(C2CCN(C(=O)c3ccc(F)c4ccccc34)CC2)CC1)c1ccc([S+]([O-])C(C)C)cc1 (single isomer, unassigned; (-))	155	
12	CC(=C1CCN(C2CCN(C(=O)c3cccc(C)c3N)CC2)CC1)c1ccc([S+]([O-])C(C)C)cc1 (single isomer, unassigned; (-))		
2.7	CC(=C1CCN(C2CCN(C(=O)c3ccc(F)c4ccccc34)CC2)CC1)c1ccc([S+]([O-])C(C)C)cc1 (stereo in doubt; 13) [listing 1 of 2 here]		
	CC(=C1CCN(C2CCN(C(=O)c3ccc(F)c4ccccc34)CC2)CC1)c1ccc([S+]([O-])C(C)C)cc1 (stereo in doubt; 13) [listing 2 of 2 here]		Activity (Homo sapiens): 66%
6.6	CC(=C1CCN(C2CCN(C(=O)c3cccc(C)c3N)CC2)CC1)c1ccc([S+]([O-])C(C)C)cc1 (stereo in doubt; 14) [listing 1 of 2 here]		
	CC(=C1CCN(C2CCN(C(=O)c3cccc(C)c3N)CC2)CC1)c1ccc([S+]([O-])C(C)C)cc1 (stereo in doubt; 14) [listing 2 of 2 here]		Activity (Homo sapiens): 64%
	Cc1cccc(C(=O)N2CCC(N3CCC(Cc4ccc(S(=O)(=O)c5cccc(Cl)c5)cc4)CC3)CC2)c1N [SCH-211803]	180	PAR (Rattus norvegicus [5]): 0.001 mg/kg; AUC at 6 h [6]: 908 ng·h/mL
